Measurements from publication PMC7511286 (European Journal of Drug Metabolism and Pharmacokinetics, 2020).

Experiment: MAD study: safety and tolerability
Type: in vivo, human
Conditions: for TEAE Hemoglobinuria: subjects having the event: based solely on a positive dip stick test
How it was run: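 Healthy males aged 18–55 took oral tablets. Treatment-emergent AEs were recorded by clinical evaluation. Vital signs (blood pressure, pulse), 12-lead and Holter ECG, physical examination, and urine and plasma laboratory tests were also assessed. AEs of special interest were hematuria and retroperitoneal colicky pain with suspected or confirmed nephrolithiasis. Subjects were hospitalized around dosing.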

COc1cccc(-c2ccc(NC(=O)C3=C(C(=O)O)CCC3)c(F)c2)c1 [IMU-838, vidofludimus calcium]
TEAE Abdominal pain upper: number of events (25 mg (initiation dose), n = 8): 1 | TEAE Abdominal pain upper: subjects having the event (25 mg (initiation dose), n = 8): 1 (12.5) N (%) | TEAE Atrioventricular block first degree: number of events (25 mg (initiation dose), n = 8): 1 | TEAE Atrioventricular block first degree: subjects having the event (25 mg (initiation dose), n = 8): 1 (12.5) N (%) | TEAE Diarrhea: subjects having the event (25 mg (initiation dose), n = 8): 1 (12.5) N (%) | TEAE Nasopharyngitis: subjects having the event (25 mg (initiation dose), n = 8): 1 (12.5) N (%) | TEAEs Cardiac disorders Total: number of events (25 mg (initiation dose), n = 8): 1 | TEAEs Cardiac disorders Total: subjects having the event (25 mg (initiation dose), n = 8): 1 (12.5) N (%) | TEAEs Gastrointestinal disorders Total: number of events (25 mg (initiation dose), n = 8): 2 | TEAEs Gastrointestinal disorders Total: subjects having the event (25 mg (initiation dose), n = 8): 1 (12.5) N (%) | TEAEs Infections and infestations Total: number of events (25 mg (initiation dose), n = 8): 1 | TEAEs Infections and infestations Total: subjects having the event (25 mg (initiation dose), n = 8): 1 (12.5) N (%) | TEAEs Total: number of events (25 mg (initiation dose), n = 8): 4 | TEAEs Total: subjects having the event (25 mg (initiation dose), n = 8): 3 (37.5) N (%) | number of drug-related TEAEs (30 mg once daily): 18 | TEAE Abdominal pain: number of events (30 mg, n = 12): 1 | TEAE Abdominal pain: subjects having the event (30 mg, n = 12): 1 (8.3) N (%) | TEAE Feces soft: number of events (30 mg, n = 12): 2 | TEAE Feces soft: subjects having the event (30 mg, n = 12): 2 (16.7) N (%) | TEAE Flatulence: subjects having the event (30 mg, n = 12): 6 (50.0) N (%) | TEAE Gamma–glutamyl transferase increased: number of events (30 mg, n = 12): 2 | TEAE Gamma–glutamyl transferase increased: subjects having the event (30 mg, n = 12): 1 (8.3) N (%) | TEAE Headache: subjects having the event (30 mg, n = 12): 1 (8.3) N (%) | TEAE Lipase increased: number of events (30 mg, n = 12): 1 | TEAE Lipase increased: subjects having the event (30 mg, n = 12): 1 (8.3) N (%) | TEAE Musculoskeletal discomfort: number of events (30 mg, n = 12): 1 | TEAE Musculoskeletal discomfort: subjects having the event (30 mg, n = 12): 1 (8.3) N (%) | TEAE Nausea: subjects having the event (30 mg, n = 12): 1 (8.3) N (%) | TEAEs Gastrointestinal disorders Total: number of events (30 mg, n = 12): 14 | TEAEs Gastrointestinal disorders Total: subjects having the event (30 mg, n = 12): 7 (58.3) N (%) | TEAEs Investigations Total: number of events (30 mg, n = 12): 3 | TEAEs Investigations Total: subjects having the event (30 mg, n = 12): 2 (16.7) N (%) | TEAEs Musculoskeletal and connective tissue disorders Total: number of events (30 mg, n = 12): 1 | TEAEs Musculoskeletal and connective tissue disorders Total: subjects having the event (30 mg, n = 12): 1 (8.3) N (%) | TEAEs Nervous system disorders Total: number of events (30 mg, n = 12): 1 | TEAEs Nervous system disorders Total: subjects having the event (30 mg, n = 12): 1 (8.3) N (%) | TEAEs Renal and urinary disorders Total: number of events (30 mg, n = 12): 1 | TEAEs Renal and urinary disorders Total: subjects having the event (30 mg, n = 12): 1 (8.3) N (%) | TEAEs Total: number of events (30 mg, n = 12): 20 | TEAEs Total: subjects having the event (30 mg, n = 12): 9 (75.0) N (%) | TEAE Hemoglobinuria: subjects having the event (30 mg, n = 12): 1 (8.3) N (%) | number of drug-related TEAEs (40 mg once daily): 8 | TEAE Arthropod bite: number of events (40 mg, n = 12): 1 | TEAE Arthropod bite: subjects having the event (40 mg, n = 12): 1 (8.3) N (%) | TEAE Blood creatinine kinase increased: number of events (40 mg, n = 12): 1 | TEAE Blood creatinine kinase increased: subjects having the event (40 mg, n = 12): 1 (8.3) N (%) | TEAE Fatigue: subjects having the event (40 mg, n = 12): 3 (25.0) N (%) | TEAE Flatulence: subjects having the event (40 mg, n = 12): 1 (8.3) N (%) | TEAE Headache: subjects having the event (40 mg, n = 12): 1 (8.3) N (%) | TEAE Listless: subjects having the event (40 mg, n = 12): 1 (8.3) N (%) | TEAE Sneezing: subjects having the event (40 mg, n = 12): 1 (8.3) N (%) | TEAEs Gastrointestinal disorders Total: number of events (40 mg, n = 12): 1 | TEAEs Gastrointestinal disorders Total: subjects having the event (40 mg, n = 12): 1 (8.3) N (%) | TEAEs General disorders and administration site conditions Total: number of events (40 mg, n = 12): 3 | TEAEs General disorders and administration site conditions Total: subjects having the event (40 mg, n = 12): 3 (25.0) N (%) | TEAEs Injury, poisoning and procedural complications total: number of events (40 mg, n = 12): 1 | TEAEs Investigations Total: number of events (40 mg, n = 12): 1 | TEAEs Investigations Total: subjects having the event (40 mg, n = 12): 1 (8.3) N (%) | TEAEs Nervous system disorders Total: number of events (40 mg, n = 12): 2 | TEAEs Nervous system disorders Total: subjects having the event (40 mg, n = 12): 1 (8.3) N (%) | TEAEs Psychiatric disorders Total: number of events (40 mg, n = 12): 1 | TEAEs Psychiatric disorders Total: subjects having the event (40 mg, n = 12): 1 (8.3) N (%) | TEAEs Renal and urinary disorders Total: number of events (40 mg, n = 12): 2 | TEAEs Renal and urinary disorders Total: subjects having the event (40 mg, n = 12): 2 (16.7) N (%) | TEAEs Respiratory, thoracic and mediastinal disorders Total: number of events (40 mg, n = 12): 1 | TEAEs Total: number of events (40 mg, n = 12): 12 | TEAEs Total: subjects having the event (40 mg, n = 12): 6 (50.0) N (%) | TEAE Hemoglobinuria: subjects having the event (40 mg, n = 12): 2 (16.7) N (%) | number of drug-related TEAEs (50 mg once daily): 16 | TEAE Abdominal pain upper: number of events (50 mg, n = 16): 2 | TEAE Abdominal pain upper: subjects having the event (50 mg, n = 16): 1 (6.3) N (%) | TEAE Dyspepsia: subjects having the event (50 mg, n = 16): 1 (6.3) N (%) | TEAE Dysuria: subjects having the event (50 mg, n = 16): 1 (6.3) N (%) | TEAE Epistaxis: subjects having the event (50 mg, n = 16): 1 (6.3) N (%) | TEAE Flank pain: number of events (50 mg, n = 16): 1 | TEAE Flank pain: subjects having the event (50 mg, n = 16): 1 (6.3) N (%) | TEAE Headache: subjects having the event (50 mg, n = 16): 3 (18.8) N (%) | TEAE Hematuria: subjects having the event (50 mg, n = 16): 1 (6.3) N (%) | TEAE Lipase increased: number of events (50 mg, n = 16): 1 | TEAE Lipase increased: subjects having the event (50 mg, n = 16): 1 (6.3) N (%) | TEAE Nasopharyngitis: subjects having the event (50 mg, n = 16): 4 (25.0) N (%) | TEAE Tenderness: subjects having the event (50 mg, n = 16): 1 (6.3) N (%) | TEAEs Gastrointestinal disorders Total: number of events (50 mg, n = 16): 3 | TEAEs Gastrointestinal disorders Total: subjects having the event (50 mg, n = 16): 2 (12.5) N (%) | TEAEs General disorders and administration site conditions Total: number of events (50 mg, n = 16): 1 | TEAEs General disorders and administration site conditions Total: subjects having the event (50 mg, n = 16): 1 (6.3) N (%) | TEAEs Infections and infestations Total: number of events (50 mg, n = 16): 4 | TEAEs Infections and infestations Total: subjects having the event (50 mg, n = 16): 4 (25.0) N (%) | TEAEs Investigations Total: number of events (50 mg, n = 16): 1 | TEAEs Investigations Total: subjects having the event (50 mg, n = 16): 1 (6.3) N (%) | TEAEs Musculoskeletal and connective tissue disorders Total: number of events (50 mg, n = 16): 1 | TEAEs Musculoskeletal and connective tissue disorders Total: subjects having the event (50 mg, n = 16): 1 (6.3) N (%) | TEAEs Nervous system disorders Total: number of events (50 mg, n = 16): 3 | TEAEs Nervous system disorders Total: subjects having the event (50 mg, n = 16): 3 (18.8) N (%) | TEAEs Renal and urinary disorders Total: number of events (50 mg, n = 16): 8 | TEAEs Renal and urinary disorders Total: subjects having the event (50 mg, n = 16): 6 (37.5) N (%) | TEAEs Respiratory, thoracic and mediastinal disorders Total: number of events (50 mg, n = 16): 1 | TEAEs Total: number of events (50 mg, n = 16): 22 | TEAEs Total: subjects having the event (50 mg, n = 16): 10 (62.5) N (%) | TEAE Hemoglobinuria: subjects having the event (50 mg, n = 16): 5 (31.3) N (%) | tolerability (30–50 mg once daily over 14 consecutive days): well tolerated | deaths or serious AEs (single and multiple doses (SAD and MAD)): no deaths or serious AEs | overall number of drug-related TEAEs (whole MAD study, 52 subjects including placebo): 53 | overall number of TEAEs (whole MAD study, 52 subjects including placebo, mild or moderate intensity): 79
